Test results as given in ChEMBL document CHEMBL1129943, “5-aminocoumarans: dual inhibitors of lipid peroxidation and dopamine release with protective effects against central nervous system trauma and ischemia” (J Med Chem, 1997).

Legend:
Type in all cases: functional
Mus musculus [1] = organism: Mus musculus; assay: Peroral dose required to reduce by 50% the score of excitatory behavior induced by intrathecal injection of ferrous chloride in mice; conditions: central, read-out: ID50 (the source's name)
Outline: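 Male Slc:ICR mice, 5 weeks old, 10 per dose. Compound given orally 30 min before intrathecal 5 μL of 50 mM FeCl2 in saline (between L6 and S1). Vehicle was water, or 0.5% gum arabic suspension. Behaviour scored 0–5 (biting to death) from 15 min to 1 h. ID50 from three or four doses, relative to vehicle score.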

Rattus norvegicus [2] = organism: Rattus norvegicus; assay: Inhibition of lipid peroxidation by rat liver microsomes; design: concentration or dose not given beside the values; conditions: dose or concentration not given here
Outline: (§1)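 Rat liver microsomes (S-9), 0.3 mg protein in 40 mM Tris-malate pH 7.4. Peroxidation started with a 1:1 mix of FeCl2 (0.25 mM) and NADPH (3 mM), then 1 h at 37 °C. Compound in DMSO added before incubation, tested up to 1 μM final. Thiobarbituric acid method read-out. Activity relative to DMSO vehicle; IC50 from four concentrations by nonlinear regression, otherwise % inhibition at 1 μM.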

Mus musculus [3] = organism: Mus musculus; assay: Percentage increase of locomotor activity in mice
Mus musculus [4] = assay: Locomotor activity was measured in mice after 1 hour administration of methamphetamine; design: unit not given here
Rattus norvegicus [5] = organism: Rattus norvegicus; assay: Concentration required to reduce by 50% the amount of lipid peroxide formed in rat liver microsomes; outline: as §1

Row | SMILES | ED50 (Mus musculus [1]) [mg/kg] | inhibition (Rattus norvegicus [2]) [%] | Increase (Mus musculus [3]) [%] | Locomotor activity (Mus musculus [4]) | IC50 (Rattus norvegicus [5]) [nM]
1 | Cc1c(C)c2c(c(C)c1NS(C)(=O)=O)CC(C)(C)O2 | > 100 | -1 |  |  | 
2 | Cc1c(C)c2c(c(C)c1N)CC(C)(CSc1ccccc1)O2 (centres undefined) | 24.7 |  | 24.7 | <1098 | 270
3 | Cc1c(C)c2c(c(C)c1N)CC(C)(CSc1nccn1C)O2 (centres undefined) | 37.1 | 11 | 104.2 | 2228 | 
4 | Cc1c(C)c2c(c(C)c1N)CC(C)(CN1CCCCC1)O2 (centres undefined) | 11.7 | 18 | 93.7 | 2960 | 
5 | Cc1c(C)c2c(c(N)c1N)CC(C)(C)O2 | > 50 |  |  |  | 300
6 | Cc1c(C)c2c(c(N(C)C)c1N)CC(C)(C)O2 | 22.3 |  |  |  | 550
7 | Cc1c(C)c2c(c(C)c1N)CC(C)(CN1CCN(C(c3ccccc3)c3ccccc3)CC1)O2 (centres undefined) | > 50 |  | 62.8 | 1664 | 70
8 | CCCCCc1ccc(C2c3c(C)c(N)c(C)c(C)c3OC2(C)C)cc1 (centres undefined) | 42.2 |  |  |  | 50
9 | Cc1c(C)c2c(c(C)c1N)CC(C)(CS(=O)(=O)c1ccccc1)O2 (centres undefined) | 36.6 |  |  |  | 800
10 | Cc1c(C)c2c(c(C)c1Nc1ccc3c(c1)CC(C)(C)O3)CC(C)(C)O2 | > 25 |  |  |  | 30
11 | Cc1c(C)c2c(c(C)c1N)CC(C)(CSc1ccncc1)O2 (centres undefined) | 19.9 |  | 10.2 | <892 | 630
12 | CCOC(=O)Nc1c(C)c(C)c2c(c1C)CC(C)(C)O2 | > 100 | 1 |  |  | 
13 | Cc1cc(N)c(C)c2c1OC(C)(C)C2 | 32.3 | 19 |  |  | 
14 | Cc1c(C)c2c(c(C)c1N)CC(C)(CN1CCN(C)CC1)O2 (centres undefined) | 25.3 | 10 | 181.1 | 3154 | 
15 | CC(C)=Cc1c(C)c(N)c(C)c2c1OC(C)(C)C2 | 21.9 |  |  |  | 300
16 | Cc1c(C)c2c(c(C)c1N)CC(C)(CNCc1ccccc1)O2 (centres undefined) | 9.1 |  | 46.1 | 1340 | 290

Row | SMILES | ED50 (Mus musculus [1]) [mg/kg] | inhibition (Rattus norvegicus [2]) [%] | Increase (Mus musculus [3]) [%] | Locomotor activity (Mus musculus [4]) | IC50 (Rattus norvegicus [5]) [nM]
17 | Cc1c(C)c2c(c(C)c1N)CC(C)(C)O2 | 7.8 |  | 31.5 | <509 | 760
18 | Cc1c(C)c2c(c(C)c1N)C(c1ccc(F)cc1)C(C)(C)O2 (centres undefined) | 26.7 |  | 181.3 | 2156 | 280
19 | Cc1c(C)c2c(c(C)c1N)C(c1cccnc1)C(C)(C)O2 (centres undefined) | 32.1 | 22 | 52.1 | 1488 | 
20 | Cc1ccc(C2c3c(C)c(N)c(C)c(C)c3OC2(C)C)cc1 (centres undefined) | > 50 |  |  |  | 300
21 | CC1(C)Cc2cc(N)ccc2O1 | > 100 | 5 |  |  | 
22 | Cc1c(C)c2c(c(C)c1N)C(C(C)C)C(C)(C)O2 (centres undefined) | 14 |  |  |  | 290
23 | Cc1c(C)c2c(c(C)c1N)CC(C)(CCN1CCCCC1)O2 (centres undefined) | 18.4 | 8 | 206.5 | <3549 | 
24 | Cc1c(C)c2c(c(C)c1N)CC(C)(CCN(C)C)O2 (centres undefined) | 19 | 4 | 115.2 | 2129 | 
25 | Cc1c(C)c2c(c(C)c1N)CC(C)(CSc1nc3ccccc3s1)O2 (centres undefined) | 33.7 |  | 45.3 | 1391 | 70
26 | Cc1c(C)c2c(c(C)c1N)CC(C)(CSc1ccc(O)cc1)O2 (centres undefined) | > 50 |  |  |  | 220
27 | Cc1c(C)c2c(c(C)c1N)CC(C)(CN1CCC(c3ccccc3)CC1)O2 (centres undefined) | 10.4 |  | 1.8 | <482 | 70
28 | COCC1(C)Cc2c(C)c(N)c(C)c(C)c2O1 (centres undefined) | 20.1 |  | 76.7 | 1934 | 300
29 | Cc1c(C)c2c(c(C)c1N)CC(C)(CCc1ccc(F)cc1)O2 (centres undefined) | 11.5 |  | 80.1 | 1185 | 80
30 | Cc1c(C)c2c(c(C)c1N)CC(C)(C[S+]([O-])c1ccccc1)O2 (centres undefined) | 31.3 |  |  |  | 660
31 | Cc1c(C)c2c(c(C)c1N)CC(C)(CSCCC(=O)O)O2 (centres undefined) | 43 | 0 |  |  | 
